Data on two compounds can be found in ChEMBL document CHEMBL2417412, “Design, synthesis, and structure-activity relationships of dihydrofuran-2-one and dihydropyrrol-2-one derivatives as novel benzoxazin-3-one-based mineralocorticoid receptor antagonists” (Bioorg Med Chem, 2013).

What all share (format): cell-based, HEK293
Assay [1] addresses T1, Glucocorticoid receptor (Homo sapiens, UniProt P04150).
T1 sequence (P04150 whole entry): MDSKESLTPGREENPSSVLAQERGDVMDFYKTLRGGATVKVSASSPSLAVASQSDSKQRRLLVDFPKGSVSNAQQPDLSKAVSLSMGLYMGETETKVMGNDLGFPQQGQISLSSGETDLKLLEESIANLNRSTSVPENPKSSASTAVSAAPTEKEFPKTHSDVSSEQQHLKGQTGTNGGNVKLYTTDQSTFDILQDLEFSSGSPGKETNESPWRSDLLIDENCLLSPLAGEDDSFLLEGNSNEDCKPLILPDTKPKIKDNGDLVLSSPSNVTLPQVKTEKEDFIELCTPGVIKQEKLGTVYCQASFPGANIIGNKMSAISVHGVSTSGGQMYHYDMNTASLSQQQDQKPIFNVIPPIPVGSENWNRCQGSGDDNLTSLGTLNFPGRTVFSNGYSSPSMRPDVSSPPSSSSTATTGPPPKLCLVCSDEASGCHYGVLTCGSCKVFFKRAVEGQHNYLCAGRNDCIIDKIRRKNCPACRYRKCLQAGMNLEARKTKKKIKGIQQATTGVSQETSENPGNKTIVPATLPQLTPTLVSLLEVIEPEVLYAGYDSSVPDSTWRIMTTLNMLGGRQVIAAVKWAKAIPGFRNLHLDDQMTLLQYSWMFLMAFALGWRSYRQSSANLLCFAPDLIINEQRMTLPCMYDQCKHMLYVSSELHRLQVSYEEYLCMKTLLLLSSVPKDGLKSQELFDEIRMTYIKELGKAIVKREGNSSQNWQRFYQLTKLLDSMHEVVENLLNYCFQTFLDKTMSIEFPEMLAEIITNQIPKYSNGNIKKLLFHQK
The assay can be described thus: Displacement of [3H]-Dexamethasone human GR expressed in 293 cells after 16 hrs by scintillation counting. The method in brief:
(§1)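 These followed the MR cytosolic binding protocol (transfected 293 cells, TEGM buffer pH 7.2, 16 h at 4 °C, charcoal separation, scintillation counting of supernatant). The ligand was [3H]-dexamethasone for GR and [3H]-testosterone for AR. Concentrations were run in duplicate; IC50 taken as the mean of duplicate experiments from concentration-response curves.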
On the technique in general: In a radioligand displacement assay an active substance lowers the binding of a labelled ligand.

Assay [2] deals with T2, Progesterone receptor (Homo sapiens, UniProt P06401).
T2 sequence (P06401 whole entry): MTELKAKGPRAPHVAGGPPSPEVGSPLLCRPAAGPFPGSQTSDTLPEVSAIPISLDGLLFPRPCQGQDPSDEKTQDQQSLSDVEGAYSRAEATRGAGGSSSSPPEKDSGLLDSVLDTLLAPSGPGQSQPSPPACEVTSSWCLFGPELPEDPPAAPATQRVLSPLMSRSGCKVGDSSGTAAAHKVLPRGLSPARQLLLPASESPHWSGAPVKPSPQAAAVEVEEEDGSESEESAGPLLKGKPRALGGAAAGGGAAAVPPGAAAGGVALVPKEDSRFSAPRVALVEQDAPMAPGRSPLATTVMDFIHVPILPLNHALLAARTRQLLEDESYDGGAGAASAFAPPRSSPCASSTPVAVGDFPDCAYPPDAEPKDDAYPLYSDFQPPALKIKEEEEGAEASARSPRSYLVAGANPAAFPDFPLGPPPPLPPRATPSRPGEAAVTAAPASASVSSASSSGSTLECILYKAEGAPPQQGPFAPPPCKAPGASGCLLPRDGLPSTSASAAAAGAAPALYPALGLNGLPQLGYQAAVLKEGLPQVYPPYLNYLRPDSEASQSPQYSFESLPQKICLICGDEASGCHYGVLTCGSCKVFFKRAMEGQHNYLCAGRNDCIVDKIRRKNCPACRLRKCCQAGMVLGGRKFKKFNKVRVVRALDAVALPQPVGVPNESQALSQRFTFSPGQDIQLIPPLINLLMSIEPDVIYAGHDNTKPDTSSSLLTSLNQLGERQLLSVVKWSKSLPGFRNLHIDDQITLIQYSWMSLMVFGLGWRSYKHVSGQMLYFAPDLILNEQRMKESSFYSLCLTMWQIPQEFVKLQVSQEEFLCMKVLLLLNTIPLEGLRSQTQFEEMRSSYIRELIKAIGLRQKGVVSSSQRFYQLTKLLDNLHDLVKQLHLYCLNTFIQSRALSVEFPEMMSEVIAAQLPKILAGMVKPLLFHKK
The assay can be described thus: Displacement of [3H]-Progesterone from human PR expressed in 293 cells after 16 hrs by scintillation counting. The method in brief:
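The PR assay ran like the MR cytosolic binding assay from transfected 293 cells, with 5 nM [3H]-progesterone as ligand. Incubation was 16 h at 4 °C in TEGM buffer pH 7.2, followed by dextran/gelatin-charcoal removal of free label and scintillation counting of the supernatant. Concentrations were run in duplicate; IC50 taken as the mean of duplicate experiments from concentration-response curves.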

Assay [3] addresses T3, Androgen receptor (Homo sapiens, UniProt P10275).
T3 sequence (P10275 whole entry): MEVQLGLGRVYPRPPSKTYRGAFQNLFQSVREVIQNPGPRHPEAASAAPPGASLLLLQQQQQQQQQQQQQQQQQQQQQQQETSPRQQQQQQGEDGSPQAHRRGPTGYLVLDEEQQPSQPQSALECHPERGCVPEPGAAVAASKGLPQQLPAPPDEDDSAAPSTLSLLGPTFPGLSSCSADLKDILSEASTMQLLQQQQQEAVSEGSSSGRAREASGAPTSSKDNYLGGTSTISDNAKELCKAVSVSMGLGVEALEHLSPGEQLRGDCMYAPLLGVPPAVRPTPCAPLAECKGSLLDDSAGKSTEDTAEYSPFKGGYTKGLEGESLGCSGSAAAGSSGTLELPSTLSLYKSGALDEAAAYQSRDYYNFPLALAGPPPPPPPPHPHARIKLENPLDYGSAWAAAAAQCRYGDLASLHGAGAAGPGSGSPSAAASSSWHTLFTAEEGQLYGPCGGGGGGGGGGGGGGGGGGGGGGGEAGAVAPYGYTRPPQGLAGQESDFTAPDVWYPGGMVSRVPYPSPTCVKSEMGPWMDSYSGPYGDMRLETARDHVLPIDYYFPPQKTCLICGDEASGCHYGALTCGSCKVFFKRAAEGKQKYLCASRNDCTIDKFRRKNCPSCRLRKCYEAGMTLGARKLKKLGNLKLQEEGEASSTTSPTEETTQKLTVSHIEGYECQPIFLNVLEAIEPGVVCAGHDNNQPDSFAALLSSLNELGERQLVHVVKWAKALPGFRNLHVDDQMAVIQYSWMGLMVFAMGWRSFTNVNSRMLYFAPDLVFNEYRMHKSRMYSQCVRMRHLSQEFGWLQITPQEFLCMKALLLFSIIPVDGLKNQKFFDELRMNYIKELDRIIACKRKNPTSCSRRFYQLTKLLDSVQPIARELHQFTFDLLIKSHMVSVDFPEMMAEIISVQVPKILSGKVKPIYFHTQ
The experiment in a line: Displacement of [3H]-Testosterone from human AR expressed in 293 cells after 16 hrs by scintillation counting. The method in brief:
as §1

SMILES strings stand for the structures.

Take `CC1OC(=O)C(c2ccc(F)cc2)=C1c1ccc2c(c1)NC(=O)CO2` (racemic): the IC50 in assay [1] was 3.8 µM; in assay [2] it was 0.74 µM; in assay [3], more than 10 µM.
Regarding `O=C1COc2ccc(C3=C(c4ccc(F)cc4F)C(=O)OC3)cc2N1`, the IC50 in assay [1] is more than 10 µM; in assay [2], 4.6 µM; in assay [3], more than 10 µM.

Usually IC50 stands for the concentration needed to halve the response being measured. A high value points to lower potency.
